Experimental data: ChEMBL document CHEMBL1806394, “Synthesis, in vitro evaluation and molecular docking studies of new triazole derivatives as antifungal agents” (2011)
Converted amounts (≈) assume the structure as drawn.

Assays:
Type in all cases: functional
Candida albicans [1] = assay: Antifungal activity against Candida albicans SC5314 by micro-broth dilution method
Procedure, shortened: (§1)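 MIC80 determined by broth microdilution following NCCLS methods. C. albicans SC5314 and Y0109 and C. neoformans BLS108 served as quality-control strains and were included in every assay. Fluconazole, itraconazole, voriconazole and amphotericin B were run as positive controls.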

Candida albicans [2] = assay: Antifungal activity against Candida albicans Y0109 by micro-broth dilution method; procedure, shortened: as §1
Candida tropicalis = assay: Antifungal activity against Candida tropicalis by micro-broth dilution method; procedure, shortened: as §1
Candida parapsilosis = assay: Antifungal activity against Candida parapsilosis by micro-broth dilution method; conditions: Lodderomyces parapsilosis; procedure, shortened: as §1
Kluyveromyces marxianus = assay: Antifungal activity against Candida kefyr by micro-broth dilution method
Cryptococcus neoformans = assay: Antifungal activity against Cryptococcus neoformans BLS108 by micro-broth dilution method; procedure, shortened: as §1
Trichophyton rubrum = assay: Antifungal activity against Trichophyton rubrum by micro-broth dilution method; procedure, shortened: as §1
Aspergillus fumigatus = assay: Antifungal activity against Aspergillus fumigatus by micro-broth dilution method; procedure, shortened: as §1

Row | Structure (SMILES) | MIC80 (Candida albicans [1]) [µg/mL] | MIC80 (Candida albicans [2]) [µg/mL] | MIC80 (Candida tropicalis) [µg/mL] | MIC80 (Candida parapsilosis) [µg/mL] | MIC80 (Kluyveromyces marxianus) [µg/mL] | MIC80 (Cryptococcus neoformans) [µg/mL] | MIC80 (Trichophyton rubrum) [µg/mL] | MIC80 (Aspergillus fumigatus) [µg/mL]
1 | N#Cc1cccc(/C=C/C(=O)Nc2ccc(-n3cnn(CC(O)(Cn4cncn4)c4ccc(F)cc4F)c3=O)cc2)c1 (single isomer, unassigned) | 16 (≈ 28.1 µM) | 16 (≈ 28.1 µM) | 64 (≈ 113 µM) | 16 (≈ 28.1 µM) | > 64 | > 64 | > 64 | > 64
2 | CCCc1ccc(C(=O)Nc2ccc(-n3cnn(CC(O)(Cn4cncn4)c4ccc(F)cc4F)c3=O)cc2)cc1 (single isomer, unassigned) | 0.0039 (≈ 0.00697 µM) | 1 (≈ 1.79 µM) | 1 (≈ 1.79 µM) | 4 (≈ 7.15 µM) | > 64 | > 64 | > 64 | > 64
3 | CCCCCc1ccc(C(=O)Nc2ccc(-n3cnn(CC(O)(Cn4cncn4)c4ccc(F)cc4F)c3=O)cc2)cc1 (single isomer, unassigned) | 4 (≈ 6.81 µM) | > 64 | > 64 | > 64 | > 64 | > 64 | > 64 | > 64
4 | O=C(/C=C/c1ccc(Cl)c(Cl)c1)Nc1ccc(-n2cnn(CC(O)(Cn3cncn3)c3ccc(F)cc3F)c2=O)cc1 (single isomer, unassigned) | 4 (≈ 6.53 µM) | 4 (≈ 6.53 µM) | 4 (≈ 6.53 µM) | 64 (≈ 105 µM) | > 64 | > 64 | > 64 | > 64
5 | O=C(/C=C/c1ccc(F)cc1)Nc1ccc(-n2cnn(CC(O)(Cn3cncn3)c3ccc(F)cc3F)c2=O)cc1 (single isomer, unassigned) | > 64 | > 64 | > 64 | > 64 | > 64 | > 64 | > 64 | > 64
6 | COc1ccc(C(=O)Nc2ccc(-n3cnn(CC(O)(Cn4cncn4)c4ccc(F)cc4F)c3=O)cc2)cc1 (single isomer, unassigned) | 1 (≈ 1.83 µM) | 1 (≈ 1.83 µM) | 4 (≈ 7.31 µM) | 1 (≈ 1.83 µM) | 16 (≈ 29.2 µM) | > 64 | > 64 | > 64
7 | O=C(Nc1ccc(-n2cnn(CC(O)(Cn3cncn3)c3ccc(F)cc3F)c2=O)cc1)c1cccc(Cl)c1 (single isomer, unassigned) | 0.00024 (≈ 0.000435 µM) | 0.00024 (≈ 0.000435 µM) | 1 (≈ 1.81 µM) | 0.00024 (≈ 0.000435 µM) | 4 (≈ 7.25 µM) | 16 (≈ 29 µM) | > 64 | > 64
8 | O=C(Nc1ccc(-n2cnn(CC(O)(Cn3cncn3)c3ccc(F)cc3F)c2=O)cc1)c1ccccc1F (single isomer, unassigned) | 0.0625 (≈ 0.117 µM) | 4 (≈ 7.47 µM) | 0.0625 (≈ 0.117 µM) | 0.0156 (≈ 0.0291 µM) | 1 (≈ 1.87 µM) | 64 (≈ 120 µM) | 16 (≈ 29.9 µM) | > 64
9 | O=C(Nc1ccc(-n2cnn(CC(O)(Cn3cncn3)c3ccc(F)cc3F)c2=O)cc1)c1ccc(F)cc1 (single isomer, unassigned) | 0.0625 (≈ 0.117 µM) | 1 (≈ 1.87 µM) | 0.0625 (≈ 0.117 µM) | 0.0625 (≈ 0.117 µM) | 4 (≈ 7.47 µM) | 64 (≈ 120 µM) | 16 (≈ 29.9 µM) | > 64
10 | O=C(/C=C/c1ccc(Br)cc1)Nc1ccc(-n2cnn(CC(O)(Cn3cncn3)c3ccc(F)cc3F)c2=O)cc1 (single isomer, unassigned) | 1 (≈ 1.61 µM) | 4 (≈ 6.43 µM) | > 64 | 1 (≈ 1.61 µM) | > 64 | > 64 | > 64 | > 64
11 | O=C(/C=C/c1ccccc1[N+](=O)[O-])Nc1ccc(-n2cnn(CC(O)(Cn3cncn3)c3ccc(F)cc3F)c2=O)cc1 (single isomer, unassigned) | 1 (≈ 1.7 µM) | 1 (≈ 1.7 µM) | 1 (≈ 1.7 µM) | 1 (≈ 1.7 µM) | > 64 | > 64 | > 64 | > 64
12 | Cc1ccc(/C=C/C(=O)Nc2ccc(-n3cnn(CC(O)(Cn4cncn4)c4ccc(F)cc4F)c3=O)cc2)cc1 (single isomer, unassigned) | 1 (≈ 1.79 µM) | 4 (≈ 7.17 µM) | 4 (≈ 7.17 µM) | > 64 | > 64 | > 64 | > 64 | > 64
13 | OC(Cn1cncn1)(Cn1cncn1)c1ccc(F)cc1F [FLUCONAZOLE] | 0.25 (≈ 0.816 µM) | 0.25 (≈ 0.816 µM) | 1 (≈ 3.27 µM) | 0.25 (≈ 0.816 µM) | 4 (≈ 13.1 µM) | 1 (≈ 3.27 µM) | 1 (≈ 3.27 µM) | > 64
